Several values for one entry are separate records, joined by “and”; a condition that tells them apart may be missing. Equal values may be shown once. Entries after “also recorded” stand apart in the source; their conditions may differ. Marks after values point to notes of the source that are not given here. Each block holds one molecule with its values, some of them ahead of it.
Legend:
[1] = system: 3D HepaRG; experiment: Cell viability assay; format: cell-based, human; conditions: for higher toxicity of metabolite compared to its solvent (EC50, 3D HepaRG): 2‐MPA vs β‐PGME, 2‐MAA vs EGME; for EC50: Homo sapiens, HepaRG
Summary of the method: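 HepaRG spheroids formed from 3000 cells/well in U-bottom plates, 7 days pre-exposure. Dosing: half the medium replaced with twofold-concentrated compound; plates gas-permeable sealed. Ranges: glycol ethers 10–1000 mM, acid metabolites 1–25 mM, ethanol 1–600 mM; top solutions neutralised to pH 7.4, filtered. ATP by CellTiter-Glo luminescence at 48 h and 7 days, % of untreated control. EC50 calculated. N = 3–4 biological repeats, triplicates.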

[2] = Data derived from Pubchem ref PubChem (nih.gov); cited from earlier work
[3] = system: 2D HepaRG; experiment: Cell viability assay; format: cell-based; conditions: Homo sapiens
Summary of the method: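 HepaRG seeded at 2.25 × 10⁵ cells/cm² in 96-well plates 7 days before exposure; plates gas-permeable sealed. Ranges: glycol ethers 10–1000 mM, metabolites 1–25 mM, ethanol 1–600 mM. Highest-concentration solutions neutralised to pH 7.4 with NaOH, filter-sterilised. ATP by CellTiter-Glo luminescence at 48 h and 7 days, as % untreated control. EC50 calculated. N = 3–4 biological repeats, triplicates.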

[4] = TK model parameter; ref Kerns et al. [54]; cited from earlier work
[5] = TK model parameter; ref Devanthéry et al. [20]; cited from earlier work
[6] = system: 3D HepaRG; experiment: Albumin ELISA assay in 3D HepaRG supernatant; format: cell-based, human; conditions: 3D HepaRG exposed to 16 mM APAP for 48 h; untreated 78.4 ± 22.9 ng/mL
[7] = system: human hepatocytes; conditions: EGME, from reported Km and Vmax applying the scaling factors of this study
[8] = system: ADH1C; experiment: Gene expression q‐RT‐PCR in HepaRG, ADH1C; format: cell-based, human; conditions: 7‐day exposure
Summary of the method: (§1)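 HepaRG seeded at 2.25 × 10⁵ cells/cm² in 96-well plates for 7 days. RNA extracted with Qiazol/TRIzol plus glycogen. Reverse transcription with M-MLV and oligo dT. TaqMan probe qPCR program: 95°C 10 min, then 40 cycles of 95°C 15 s and 60°C 1 min.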

[9] = used for β‐PGME to PG in TK model; ref Gargas et al. [55]; cited from earlier work
[10] = system: CYP2E1; experiment: Gene expression q‐RT‐PCR in HepaRG, CYP2E1; format: cell-based, human; conditions: 7‐day exposure
Summary of the method: as §1

[11] = system: ALDH2; experiment: Gene expression q‐RT‐PCR in HepaRG, ALDH2; format: cell-based, human; conditions: 7‐day exposure
Summary of the method: as §1

[12] = system: human hepatocytes; conditions: EGME; cited from earlier work
[13] = system: ADH / ALDH in human liver S9 fraction; experiment: Inhibition of 2‐MPA formation in S9 incubations; format: biochemical; conditions: 5 mM β‐PGME, S9, NAD+ only, 45 min
Summary of the method: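 Human liver S9 (2 mg/mL) in 100 mM potassium phosphate pH 7.4, 3 mM MgCl₂. Substrate 5 mM, chosen below ADH saturation; NAD⁺ as sole cofactor. ADH inhibitor at 50 μM or ALDH inhibitor at 10 μM, final. 5 min preincubation; cofactor starts reaction; 45 min, 37°C, 300 rpm. Stopped with ice-cold acetonitrile. Acid metabolite by HPLC-MS/MS. N = 3, duplicates. One-way ANOVA/Dunnett versus control.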

[14] = plasma binding; measured data derived from literature ref 32; cited from earlier work
[15] = Metabolite formation in the 3D HepaRG liver model; format: in vitro ADME, human; conditions: human, 3D HepaRG spheroids
Summary of the method: (§2)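 HepaRG spheroids (79 per well, 2772 cells each) formed 7 days in ultra-low-attachment micro-arrays. Substrate added as threefold concentrate to 5 mM final; 37°C, 5% CO₂, sealed. Supernatant sampled at 1, 15, 30, 45 min and 1, 6, 24 h, acetonitrile-quenched. Metabolite by HPLC-MS/MS. Formation constant from ln concentration versus time over 60 min; CLint per million cells. fu,inc by Kilford method (1.46 × 10⁶ cells/mL); well-stirred CLh. N = 3.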

[16] = system: 3D HepaRG; experiment: Metabolite formation in the 3D HepaRG liver model; format: in vitro ADME, human; conditions: 3D HepaRG, metabolite formation
Summary of the method: as §2

[17] = cited from earlier work
[18] = S9 fraction incubation, solvent loss and metabolite formation; format: in vitro ADME, human; conditions: human, human liver S9 fraction; for microsomal CLint at 700 μM: pH 7.4, CLint, in vitro, S9, measured, 700 μM β‐PGME; for CLint scaled at 700 μM: pH 7.4, Predicted CL int, in vivo
Summary of the method: (§3)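 S9 2 mg/mL, 100 mM phosphate pH 7.4, 3 mM MgCl₂, 1 mM NAD⁺/NADPH; substrate 700 μM, 37°C. Aliquots at 1, 12, 23, 34, 45 min quenched with 2 volumes ice-cold acetonitrile; cofactor-free controls. Elimination or formation constant from slope of ln % parent remaining or ln metabolite versus time; CLint = k × volume / S9 protein. Scaled to CLh with well-stirred model. N = 3, duplicates.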

[19] = system: human liver subcellular fraction (S9); experiment: as above; format: in vitro ADME; conditions: for In vitro predicted hepatic organ clearance (CL h), CLmetMPA: measured; for Predicted CL h: well‐stirred liver model
Summary of the method: as §3

[20] = S9 fraction incubation, Michaelis–Menten kinetics β‐PGME to 2‐MPA; format: in vitro ADME, human; conditions: human, human liver S9 fraction, pH 7.4
Summary of the method: (§4)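 Human liver S9 (2 mg/mL), 100 mM phosphate pH 7.4, 3 mM MgCl₂, substrate 0.1–8 mM; 1 mM NAD⁺ plus 1 mM NADPH start the reaction after 5 min preincubation. 45 min, 37°C; cofactor-free controls; acetonitrile stop. Metabolite by HPLC-MS/MS. Km/Vmax by nonlinear Michaelis–Menten fit; CLint = Vmax/Km. Scaled via physiological factors; well-stirred model (QH 20.7 mL/min/kg, fu,inc by Hallifax–Houston). N = 3, duplicates.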

[21] = system: human liver subcellular fraction (S9); experiment: as above; format: in vitro ADME
Summary of the method: as §4

[22] = β‐PGME → 2‐MPA, S9 2 mg/mL, 45 min

Structure (SMILES): COCC(=O)O [2‐MAA, 2‐Methoxyacetic acid, reference compound]
- higher toxicity of metabolite compared to its solvent (EC50, 3D HepaRG) [1]: ~50 fold
- EC50 ([1]; 48 h): 11 mM
- EC50 ([1]; 168 h): 9 mM
- logP [2]: −0.30
- EC50 ([3]; 48 h): 31 mM
- EC50 ([3]; 168 h): 16 mM

Structure (SMILES): COC(C)C(=O)O (stereo not drawn) [2‐MPA, 2‐Methoxypropionic acid]
- Permeability coefficient (BBB) (PeMPA) [4]: 100 ×10⁻⁶ cm/s
- higher toxicity of metabolite compared to its solvent (EC50, 3D HepaRG) [1]: approximately fourfold; also recorded: approximately four times lower
- EC50 ([1]; 48 h): 46 mM
- EC50 ([1]; 168 h): 26 mM
- Urinary excretion rate of 2‐MPA (KMPA) [5]: 0.09 h⁻¹
- EC50 ([3]; 48 h): 81 mM
- EC50 ([3]; 168 h): 34 mM

- albumin secretion (albumin concentration in medium) [6]: 1.78 ± 0.68 ng/mL
Structure (SMILES): CC(=O)Nc1ccc(O)cc1 [APAP, acetaminophen]

Structure (SMILES): COCCO [EGME, 2‐Methoxyethanol]
- calculated in vitro CLint [7]: 0.62 µL/min/mg
- expression of ADH1C [8]: not induced
- Kinetic constant EGME → EG (ethylene glycol) (CLmetPG) [9]: 5 mL/min/kg
- logP [2]: −0.80
- expression of CYP2E1 [10]: not induced
- expression of ALDH2 [11]: not induced
- V max [12]: 61.3 nmol/h/10^6 cells

Structure (SMILES): c1ccc(-c2ccc3nc(-c4ccccc4)cn3c2)cc1 [GA11, 2,6‐diphenylimidazo[1,2‐a]pyridine]
- 2‐MPA formation compared to control incubations ([13]; 10 μM GA11 (ALDH inhibitor)): significantly reduced

- expression of CYP2E1 [10]: not induced
Structure (SMILES): COCC(C)O (stereo not drawn) [PGME, 1‐Methoxypropan‐2‐ol]
- EC50 ([1]; 168 h): 96 mM
- expression of ADH1C [8]: not induced
- fu,b [14]: 0.540 ^c 0.540 ^c
- logP [2]: −0.49 −0.49
- expression of ALDH2 [11]: not induced

- expression of CYP2E1 [10]: not induced
Structure (SMILES): CCO [ethanol]
- expression of ADH1C [8]: not induced
- expression of ALDH2 [11]: not induced

Structure (SMILES): Cc1cn[nH]c1 [fomepizole, 4‐methyl pyrazole]
- 2‐MPA formation compared to control incubations ([13]; 50 μM fomepizole (ADH inhibitor)): significantly reduced

- CLint scaled at 5 mM [15]: 28.2 ± 2.5 mL/min/kg
- hepatocyte CLint at 5 mM [15]: 9.34 ± 0.83 µL/min/1e6 cells
- microsomal CLint at 5 mM [15]: 9.62 ± 0.85 µL/min/mg
- In vitro predicted hepatic organ clearance (CL h), CLmetMPA ([16]; measured): 9.07 mL/min/kg
- Predicted CL h ([16]; well‐stirred liver model): 9.07 ± 0.44 mL/min/kg
- microsomal CLint at 700 μM ([18]; metabolite formation): 40.9 ± 5.19 µL/min/mg
- microsomal CLint at 700 μM ([18]; solvent loss): 3.8 ± 2.14 µL/min/mg
- CLint scaled at 700 μM ([18]; S9, metabolite formation): 127 ± 16.1 mL/min/kg
- CLint scaled at 700 μM ([18]; S9, solvent loss): 11.8 ± 6.67 mL/min/kg
- In vitro predicted hepatic organ clearance (CL h), CLmetMPA ([19]; S9, metabolite formation): 16.4 mL/min/kg
- Predicted CL h ([19]; S9, metabolite formation): 16.4 ± 0.47 mL/min/kg
- In vitro predicted hepatic organ clearance (CL h), CLmetMPA ([19]; S9, solvent loss): 5 mL/min/kg
- clearance ranking based on in vitro predicted CLh values ([19]; overall generated CLh values (S9 and 3D HepaRG), reported clearance rankings): low to medium clearance compound
- CLint scaled [20]: 0.6 ± 0.09 mL/min/kg
- microsomal CLint [20]: 0.19 ± 0.03 µL/min/mg
- Predicted CL h ([21]; S9, calculated (Vmax/Km), well‐stirred liver model): 0.36 ± 0.05 mL/min/kg
- In vitro predicted hepatic organ clearance (CL h), CLmetMPA ([21]; S9, metabolite formation, calculated (V max/K m)): 0.36 mL/min/kg
Structure (SMILES): COC(C)CO (stereo not drawn) [β‐PGME, 2‐Methoxypropan‐1‐ol]
- EC50 ([1]; 168 h): 86 mM
- excretion of conjugated β‐PGME [17]: 3%
- β‐PGME excreted as 2‐MPA ([17]; published rat studies): more than 60%
- Predicted CL h ([19]; S9, solvent loss): 5.00 ± 2.52 mL/min/kg and 5.03 ± 2.52 mL/min/kg
- fu,b [14]: 0.540 ^c 0.540 ^c
- logP [2]: −0.49 −0.49
- K m [21, 22]: 5.572 ± 2.171 mM
- V max [21, 22]: 1.04 ± 0.28 nmol/min/mg
